According to ChEMBL document CHEMBL4368881, “A β-glucuronidase-responsive albumin-binding prodrug programmed for the double release of monomethyl auristatin E” (Medchemcomm, 2018):
The source made the active and inactive calls. No cut-off for these calls is given here.

Tests used:
LS174T [1] = experiment: Inhibition of anchorage-independent colony formation in 3D culture of human LS174T cells at 5 nM measured after 3 days by soft agar colony formation assay; assay type: functional, cell-based
Outline: (§1)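 LS174T cells (early passage, <10) were grown in EMEM with 10 % FBS. 20x10³ isolated cells were seeded in 0.35 % agarose over a 0.6 % agarose base layer. Colonies grew for 10 days, with fresh medium every 3 days. They were then treated for 3 days at 5 nM, without or with β-glucuronidase (3700 U/well). Colony size was measured by macroscope imaging; mean ± s.e.m. of 5 independent experiments.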

LS174T [2] = experiment: Inhibition of anchorage-independent colony formation in 3D culture of human LS174T cells at 5 nM measured after 3 days in presence of beta-glucuronidase by soft agar colony formation assay; assay type: functional, cell-based; outline: as §1
LS174T [3] = experiment: Antitumor activity against human LS174T cells xenografted in athymic Balb/c mouse assessed as tumor growth inhibition at 2 mg/kg, iv administered on day 17 and 24; assay type: functional, organism-based
Outline: (§2)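 Eight-week-old male nude mice were implanted subcutaneously in the dorsal flank with 1x10⁶ LS174T cells in PBS/50 % Matrigel (day 0). Mice were randomized into groups of 6 and given iv doses in PBS–2 % DMSO, with a vehicle-injected control group. Tumor length and width were measured by caliper three times weekly; volume = length x width²/2.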

[4] = Toxicity in athymic Balb/c mouse xenografted with human LS174T cells assessed as effect on body weight at 2 mg/kg, iv administered on day 17 and 24 measured three times a week; assay type: organism-based; settings: in vivo
Outline: (§3)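 LS174T subcutaneous xenografts (1x10⁶ cells in PBS/50 % Matrigel) were set up in eight-week-old male nude mice. Groups of 6 received iv injections in PBS–2 % DMSO, with a vehicle control group. Body weight was recorded three times weekly. Mice were euthanized when tumor volume exceeded 2 cm³.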

Beta-glucuronidase = Beta-glucuronidase (Escherichia coli (strain K12), UniProt P05804); experiment: Prodrug conversion assessed as Escherichia coli beta-glucuronidase mediated MMAE formation after 5 hrs using albumin-conjugated compound by HPLC/HRMS analysis; assay type: ADME; settings: isolated protein
Outline: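 Prodrug 0.49 mg.mL-1 was held in 5 % human serum albumin solution at 37 °C for 4 h to form the albumin adduct. The mixture was diluted 1:3 with 0.02 M phosphate buffer (pH 7), then E. coli β-glucuronidase was added. Analysis was by C18 HPLC coupled to ESI-HRMS in positive ion mode.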

LS174T [5] = experiment: Antitumor activity against human LS174T cells xenografted in athymic Balb/c mouse assessed as tumor growth inhibition at 3 mg/kg, iv administered on day 17 and 24; assay type: functional, organism-based; outline: as §2
[6] = Toxicity in athymic Balb/c mouse xenografted with human LS174T cells assessed as effect on body weight at 3 mg/kg, iv administered on day 17 and 24 measured three times a week; assay type: organism-based; settings: in vivo; outline: as §3
Albumin = Albumin (Homo sapiens, UniProt P02768); experiment: Binding affinity to human serum albumin at 0.49 mg/ml after 4 hrs by HPLC/HRMS analysis; settings: isolated protein
Albumin, sequence (P02768 whole entry): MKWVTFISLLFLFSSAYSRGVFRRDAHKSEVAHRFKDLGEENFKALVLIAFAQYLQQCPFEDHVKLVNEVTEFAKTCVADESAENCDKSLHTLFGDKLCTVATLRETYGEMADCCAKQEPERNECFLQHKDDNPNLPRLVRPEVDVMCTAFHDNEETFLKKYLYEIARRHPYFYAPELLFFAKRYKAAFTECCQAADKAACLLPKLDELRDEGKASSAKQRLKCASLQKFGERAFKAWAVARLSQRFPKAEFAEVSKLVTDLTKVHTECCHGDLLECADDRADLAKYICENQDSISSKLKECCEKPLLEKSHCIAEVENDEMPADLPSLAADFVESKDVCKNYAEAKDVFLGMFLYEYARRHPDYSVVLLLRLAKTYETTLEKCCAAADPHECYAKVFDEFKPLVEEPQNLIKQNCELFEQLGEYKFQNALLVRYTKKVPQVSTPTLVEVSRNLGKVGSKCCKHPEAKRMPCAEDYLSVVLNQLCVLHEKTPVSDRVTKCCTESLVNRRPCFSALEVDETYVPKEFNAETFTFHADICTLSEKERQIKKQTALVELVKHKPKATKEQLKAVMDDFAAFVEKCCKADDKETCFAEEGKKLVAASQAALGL

Beta-glucuronidase, sequence (P05804 whole entry): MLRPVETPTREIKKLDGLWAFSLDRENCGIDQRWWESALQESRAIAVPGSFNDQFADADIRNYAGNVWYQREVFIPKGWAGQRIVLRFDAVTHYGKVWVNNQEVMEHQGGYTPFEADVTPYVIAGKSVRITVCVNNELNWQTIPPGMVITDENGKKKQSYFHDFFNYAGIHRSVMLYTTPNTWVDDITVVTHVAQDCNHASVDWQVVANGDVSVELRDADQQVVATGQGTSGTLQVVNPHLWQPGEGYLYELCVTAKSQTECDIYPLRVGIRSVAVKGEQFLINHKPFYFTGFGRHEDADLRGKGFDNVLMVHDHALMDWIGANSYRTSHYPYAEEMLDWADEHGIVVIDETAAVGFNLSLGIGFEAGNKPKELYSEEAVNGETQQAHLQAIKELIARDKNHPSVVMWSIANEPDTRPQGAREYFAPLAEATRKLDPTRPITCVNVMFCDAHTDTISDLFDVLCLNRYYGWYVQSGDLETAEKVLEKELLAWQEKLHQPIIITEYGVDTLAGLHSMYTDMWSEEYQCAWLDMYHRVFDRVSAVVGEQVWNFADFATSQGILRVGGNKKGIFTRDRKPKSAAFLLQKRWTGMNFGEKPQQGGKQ

Drug metabolism (Beta-glucuronidase)	Activity (Albumin)	Structure (SMILES)	inhibition (LS174T [1])	inhibition (LS174T [2])	TGI (LS174T [3])	Activity [4]	TGI (LS174T [5])	Activity [6]
–	–	CC[C@H](C)[C@@H]([C@@H](CC(=O)N1CCC[C@H]1[C@H](OC)[C@@H](C)C(=O)N[C@H](C)[C@@H](O)c1ccccc1)OC)N(C)C(=O)[C@@H](NC(=O)[C@H](C(C)C)N(C)C(=O)OC(Cc1cn(CCOCCOCCOCCOCCOCCOCCOCCOCCOCCOCCNC(=O)CCCCCN2C(=O)C=CC2=O)nn1)c1ccc(O[C@@H]2O[C@H](C(=O)O)[C@@H](O)[C@H](O)[C@H]2O)c([N+](=O)[O-])c1)C(C)C (stereo not given in full)	inactive	Active	Active	Non-Toxic	–	–
Metabolite_Detected	Active	CC[C@H](C)[C@@H]([C@@H](CC(=O)N1CCC[C@H]1[C@H](OC)[C@@H](C)C(=O)N[C@H](C)[C@@H](O)c1ccccc1)OC)N(C)C(=O)[C@@H](NC(=O)[C@H](C(C)C)N(C)C(=O)OCc1ccc(NC(=O)OC(Cc2cn(CCOCCOCCOCCOCCOCCOCCOCCOCCOCCOCCNC(=O)CCCCCN3C(=O)C=CC3=O)nn2)c2ccc(O[C@@H]3O[C@H](C(=O)O)[C@@H](O)[C@H](O)[C@H]3O)c([N+](=O)[O-])c2)c(COC(=O)N(C)[C@H](C(=O)N[C@H](C(=O)N(C)[C@@H]([C@@H](C)CC)[C@@H](CC(=O)N2CCC[C@H]2[C@H](OC)[C@@H](C)C(=O)N[C@H](C)[C@@H](O)c2ccccc2)OC)C(C)C)C(C)C)c1)C(C)C (stereo not given in full)	inactive	Active	–	–	Active	Non-Toxic
